# Assay results: article PMC4703045 (Chemistry & biology, 2015)
# T1: PKG Iα (Bos taurus, UniProt P00516)
# T1 sequence (P00516 1-671): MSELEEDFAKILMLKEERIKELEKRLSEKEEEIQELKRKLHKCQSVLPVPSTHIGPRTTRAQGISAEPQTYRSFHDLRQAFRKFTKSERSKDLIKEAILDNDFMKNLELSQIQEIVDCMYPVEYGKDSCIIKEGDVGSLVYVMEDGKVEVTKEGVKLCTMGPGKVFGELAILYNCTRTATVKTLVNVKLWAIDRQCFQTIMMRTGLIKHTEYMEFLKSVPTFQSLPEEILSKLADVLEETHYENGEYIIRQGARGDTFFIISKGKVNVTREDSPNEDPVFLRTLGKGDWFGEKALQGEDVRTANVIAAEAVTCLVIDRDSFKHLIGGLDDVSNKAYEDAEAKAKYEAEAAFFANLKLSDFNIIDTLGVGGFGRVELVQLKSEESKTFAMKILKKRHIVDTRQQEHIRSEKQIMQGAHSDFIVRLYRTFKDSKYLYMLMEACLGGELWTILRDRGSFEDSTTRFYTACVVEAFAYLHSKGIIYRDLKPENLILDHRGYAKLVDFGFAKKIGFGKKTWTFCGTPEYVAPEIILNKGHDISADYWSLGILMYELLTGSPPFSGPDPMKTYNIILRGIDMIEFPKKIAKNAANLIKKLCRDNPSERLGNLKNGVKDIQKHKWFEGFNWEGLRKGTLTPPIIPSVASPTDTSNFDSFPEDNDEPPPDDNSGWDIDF
# Tests used:
# [1] = biological target: T1, PKG Iα; experiment: PKG Iα kinase activation, γ32P-ATP incorporation assay with W15 substrate; type: biochemical; settings: for activation of PKG Iα (in words): absence of cGMP, 15 min pre-incubation at 30°C
# [2] = Secondary structure by circular dichroism spectroscopy; type: physicochemical; settings: 10 µM peptide in 10 mM PBS pH=7.4, 22°C, 260 to 190 nm
# Outline: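 CD spectra at 22°C in a 2 mm cuvette, with 10 µM peptide in 10 mM PBS pH 7.4. Scanned 260–190 nm at 0.5 nm intervals with 2 s integration and 100 nm/min. Ten accumulations were averaged per peptide, and output was given as mean residue ellipticity (mdeg × cm2/dmol × residue).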
# [3] = tested on: KCa1.1 channel; experiment: KCa1.1 channel open probability; type: biochemical, rat; settings: 500 nM Ca2+
# Outline: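 Inside-out patches excised from enzymatically dispersed cerebral artery smooth muscle cells. Bath (cytosolic face), mM: 140 KCl, 2 MgCl2, 0.1 Mg-ATP, 10 HEPES pH 7.3, 3 EGTA, CaCl2 to 500 nM. Pipette, mM: 120 NaCl, 20 KCl, 2 MgCl2, 1 CaCl2, 10 HEPES pH 7.4. […] NPo normalised to control patches; mean ± SEM.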
# [4] = tested on: PKG Iβ; experiment: PKG Iβ kinase activation assay; type: biochemical; settings: Ni-IMAC-purified PKG Iβ, over basal activity (Figure S1B)
# [5] = tested on: endothelium-denuded posterior cerebral arteries; type: cell-based, rat; settings: paxilline 1 µM; endothelium-denuded control PCAs without S1.5
# [6] = tested on: posterior cerebral arteries with intact endothelium; type: cell-based, rat; settings: control PCAs with intact endothelium, without S1.5
# [7] = biological target: cGMP-dependent protein kinase Iα (UniProt P00516)
# [8] = biological target: cGMP-dependent protein kinase Iα (UniProt P00516); remark: listed apart in the source
molecule,measurement,setting,value
Ac-DVSNKAYEDAEAKAKYEAEAAAAANLKLSD-NH2 [S1.6],activation of PKG Iα (in words),[1],equivalent to removal of the entire knob
same,helicity (secondary structure by CD),[2],increased degree of helicity
Ac-DAEAKAKYEAEAAFFANLKLSD-NH2 [S1.10],EC50,[1],45 ± 4 µM
Ac-DVSNKAYEDAEAKAKYEAEAA-NH2 [S1.3],activation of PKG Iα (in words),[1],completely abolished kinase activity
same,helicity (secondary structure by CD),[2],helicity was compromised but not completely lost
Ac-ALKSENYADKVEFKDAKYEASALANEFADA-NH2 [S1.7],activation of PKG Iα (in words),[1],did not activate the kinase
same,helicity (secondary structure by CD),[2],found to not be helical
Ac-AEAKAKYEAEAAFFANLKLSD-NH2 [S1.11],activation of PKG Iα (in words),[1],complete loss of activity
Ac-NKAYEDAEAKAKYEAEAAFFANLKLSD-NH2 [S1.4],EC50,[1],12 ± 1 µM
Ac-DVSNKAYEDAEAKAKYEAEAAFFANLK-NH2 [S1.2],EC50,[1],35 ± 4 µM
Ac-EDAEAKAKYEAEAAFFANLKLSD-NH2 [S1.9],EC50,[1],43 ± 5 µM
Ac-DVSNKAYEDAEAKAKYEAEAAFFANLKLSD-NH2 [S1.1],EC50,[1],35 ± 4 µM
same,activation of PKG Iα (in words),[1],robust and cooperative activation
same,effect on KM for the substrate peptide W15,[1]; control experiment (Figure S4),did not affect the KM
same,increase of KCa1.1 channel activity (NPo) versus control,"[3]; 100 µM peptide pre-incubated with PKG Iα, +10mV, p<0.05",6 fold
"Nc1nc2c(ncn2[C@@H]2O[C@@H]3COP(=O)(O)O[C@H]3[C@H]2O)c(=O)[nH]1 [cGMP, cyclic guanosine-3’,5’-monophosphate]",increase in activity under saturating quantities of cGMP,[4],15 fold
same,change in KCa1.1 open probability (NPo),[3]; 50 nM cGMP with recombinant PKG Iα in bath solution,no significant change
same,increase of KCa1.1 NPo above the control,"[3]; 5 µM cGMP (saturating) with PKG Iα, p<0.002",eight
CC(C)(O)[C@H]1O[C@H]2CC[C@@]3(C)[C@@](O)(CC[C@H]4Cc5c([nH]c6ccccc56)[C@@]43C)C2=CC1=O [paxilline],additional constriction on paxilline in control arteries,[5],5%
same,paxilline-induced constriction in control arteries,[6],4%
Ac-DVSNKAYEDAEAKAKYEAEAAFFANLK-NH2 [S1.2],maximal efficacy of activation of PKG Iα kinase activity,[7],60 % of maximum
Ac-NKAYEDAEAKAKYEAEAAFFANLKLSD-NH2 [S1.4],maximal velocity of PKG Iα kinase activity with the peptide,[8],80%
